Laboratory results from ChEMBL document CHEMBL1125557, “Dihydropyrimidine angiotensin II receptor antagonists” (J Med Chem, 1992).
Where “and” joins values, the source holds several entries; their conditions need not be identical. Equal entries are not always repeated. Each block holds one compound with its values, some of them ahead of it.

Key:
Oryctolagus cuniculus = species on record: Oryctolagus cuniculus; experiment: In vitro functional potency by antagonism of angiotensin II induced contraction of isolated rabbit aorta
Summary of the method: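 Isolated rabbit aorta contracted by angiotensin II; antagonism expressed as KB (nM, ±SEM).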

[1] = target: T1, Type-1 angiotensin II receptor B (Rattus norvegicus, UniProt P29089); experiment: Inhibition of [125I]- Sar,Ile8-angiotensin II binding to rat adrenal cortical membrane angiotensin II receptor
T1 sequence (P29089 whole entry): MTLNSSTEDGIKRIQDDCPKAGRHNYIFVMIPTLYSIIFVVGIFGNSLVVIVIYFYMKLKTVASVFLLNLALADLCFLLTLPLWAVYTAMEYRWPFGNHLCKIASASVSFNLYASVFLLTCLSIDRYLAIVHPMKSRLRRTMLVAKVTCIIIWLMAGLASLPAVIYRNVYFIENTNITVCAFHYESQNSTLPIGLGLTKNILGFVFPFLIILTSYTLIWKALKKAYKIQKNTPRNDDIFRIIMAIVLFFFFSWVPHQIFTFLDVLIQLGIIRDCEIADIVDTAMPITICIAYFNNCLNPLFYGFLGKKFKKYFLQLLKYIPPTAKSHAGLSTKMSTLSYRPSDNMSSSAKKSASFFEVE

Rattus norvegicus [2] = experiment: In vivo antihypertensive activity against spontaneously hypertensive rats after oral administration of 30 uM/Kg dose between 0-6 hours; type: functional
Summary of the method: (§1)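 Male SHR, surgically prepared, recovered 2 weeks on regular food and water. Low-NaCl diet from 5 days before testing; furosemide 2.5 mg/kg on 3 consecutive days before testing. Compounds given orally as agar suspension. Mean arterial pressure monitored for 24 h; maximum % fall in pressure per 6-h interval, n = 8-10.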

Rattus norvegicus [3] = experiment: In vivo antihypertensive activity against spontaneously hypertensive rats after oral administration of 30 uM/Kg dose between 12-18 hours; type: functional; summary of the method: as §1
Rattus norvegicus [4] = experiment: In vivo antihypertensive activity against spontaneously hypertensive rats after oral administration of 30 uM/Kg dose between 18-24 hours; type: functional; summary of the method: as §1
Rattus norvegicus [5] = experiment: In vivo antihypertensive activity against spontaneously hypertensive rats after oral administration of 30 uM/Kg dose between 6-12 hours; type: functional; summary of the method: as §1
Rattus norvegicus [6] = experiment: Compound was tested in vivo for antagonistic activity for the 50% inhibition of AII pressor response in male rats after intravenous administration; type: functional
Summary of the method: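 Normotensive male rats received three doses of test agent iv, then AII challenge (100 ng/kg iv) 2 min later. ED50 (dose halving the AII pressor response) from simplex curve fit of log dose versus maximum percent inhibition; n = 4.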

Rattus norvegicus [7] = experiment: In vivo antihypertensive activity against spontaneously hypertensive rats after oral administration of 30 umol/kg dose between 0-6 hours; type: functional; summary of the method: as §1
Rattus norvegicus [8] = experiment: In vivo antihypertensive activity against spontaneously hypertensive rats after oral administration of 30 umol/kg dose between 6-12 hours; type: functional; summary of the method: as §1
Rattus norvegicus [9] = experiment: In vivo antihypertensive activity against spontaneously hypertensive rats after oral administration of 10 umol/kg dose between 0-6 hours; type: functional; summary of the method: as §1
Rattus norvegicus [10] = experiment: In vivo antihypertensive activity against spontaneously hypertensive rats after oral administration of 30 umol/kg dose between 12-18 hours; type: functional; summary of the method: as §1
Rattus norvegicus [11] = experiment: In vivo antihypertensive activity against spontaneously hypertensive rats after oral administration of 30 umol/kg dose between 18-24 hours; type: functional; summary of the method: as §1
Rattus norvegicus [12] = experiment: In vivo antihypertensive activity against spontaneously hypertensive rats after oral administration of 10 umol/kg dose between 6-12 hours; type: functional; summary of the method: as §1
Rattus norvegicus [13] = experiment: In vivo antihypertensive activity against spontaneously hypertensive rats after oral administration of 10 uM/Kg dose between 0-6 hours; type: functional; summary of the method: as §1
Rattus norvegicus [14] = experiment: In vivo antihypertensive activity against spontaneously hypertensive rats after oral administration of 10 uM/Kg dose between 12-18 hours; type: functional; summary of the method: as §1
Rattus norvegicus [15] = experiment: In vivo antihypertensive activity against spontaneously hypertensive rats after oral administration of 10 uM/Kg dose between 18-24 hours; type: functional; summary of the method: as §1
Rattus norvegicus [16] = experiment: In vivo antihypertensive activity against spontaneously hypertensive rats after oral administration of 10 uM/Kg dose between 6-12 hours; type: functional; summary of the method: as §1

SMILES: CCCCC1=NC(Cl)=C(C(=O)OCC)C(c2ccccc2)N1Cc1ccc(-c2ccccc2C(=O)O)cc1 (stereo unspecified)
- Kb (Oryctolagus cuniculus; Oryctolagus cuniculus, Aorta): 1 µM

SMILES: CCCCC1=NC(c2ccccc2)=C(C(=O)OCC)C(C)N1Cc1ccc(-c2ccccc2C(=O)O)cc1 (stereo unspecified)
- Ki [1]: 0.85 µM
- Kb (Oryctolagus cuniculus; Oryctolagus cuniculus, Aorta): 0.63 µM

SMILES: CCCCC1=NC(C)=C(C(=O)OCC)C(C)N1Cc1ccc(-c2ccccc2C(=O)O)cc1 (stereo unspecified)
- Ki [1]: 0.99 µM
- Kb (Oryctolagus cuniculus; Oryctolagus cuniculus, Aorta): 0.66 µM

SMILES: CCCCc1nc(Cl)c(CO)n1Cc1ccc(-c2ccccc2-c2nnn[n-]2)cc1.[K+] [LOSARTAN POTASSIUM]
- Kb (Oryctolagus cuniculus): 0.0026 µM
- Decrease in blood pressure (Rattus norvegicus [7]): 31%
- ED50 (Rattus norvegicus [6]): 1.8 µmol/kg
- Decrease in blood pressure (Rattus norvegicus [8]): 35%
- Decrease in blood pressure (Rattus norvegicus [9]): 13%
- Decrease in blood pressure (Rattus norvegicus [10]): 37% and 22%
- Decrease in blood pressure (Rattus norvegicus [11]): 38% and 24%
- Decrease in blood pressure (Rattus norvegicus [12]): 20%

SMILES: CCCCc1nc(-c2ccccc2)c(C(=O)OCC)c(=O)n1Cc1ccc(-c2ccccc2C(=O)O)cc1
- Ki [1]: 1.6 µM
- Kb (Oryctolagus cuniculus; Oryctolagus cuniculus, Aorta): 0.14 µM

SMILES: CCCCc1nc(Cl)c(CO)n1Cc1ccc(-c2ccccc2-c2nnn[nH]2)cc1 [LOSARTAN]
- Kb (Oryctolagus cuniculus): 0.086 µM

More lines, in order of falling Ki [1], values ahead:

- Ki [1]: 0.19 µM
SMILES: CCCCC1=NC(c2ccc(Cl)cc2)=C(C(=O)OCC)C(C)N1Cc1ccc(-c2ccccc2C(=O)O)cc1 (stereo unspecified)
- Kb (Oryctolagus cuniculus; Oryctolagus cuniculus, Aorta): 0.52 µM

- Ki [1]: 0.15 µM
SMILES: CCCCc1nc(C)c(C(=O)OCC)c(=O)n1Cc1ccc(-c2ccccc2C(=O)O)cc1
- Kb (Oryctolagus cuniculus; Oryctolagus cuniculus, Aorta): 0.095 µM

- Ki [1]: 0.082 µM
SMILES: CCCCc1ncc(C(=O)OCC)c(=O)n1Cc1ccc(-c2ccccc2C(=O)O)cc1
- Kb (Oryctolagus cuniculus; Oryctolagus cuniculus, Aorta): 0.61 µM

- Ki [1]: 0.058 µM
SMILES: CCCCC1=NC(C)(C)C(C(=O)OCC)=C(Cl)N1Cc1ccc(-c2ccccc2C(=O)O)cc1
- Kb (Oryctolagus cuniculus; Oryctolagus cuniculus, Aorta): 0.023 µM

- Ki [1]: 0.041 µM
SMILES: CCCCC1=NC(Cl)=C(C(=O)OCC)C(C)N1Cc1ccc(-c2ccccc2C(=O)O)cc1 (stereo unspecified)
- Kb (Oryctolagus cuniculus; Oryctolagus cuniculus, Aorta): 0.07 µM

- Ki [1]: 0.0083 µM
SMILES: CCCCC1=NC(Cl)=C(C(=O)OCC)C(C)N1Cc1ccc(-c2ccccc2-c2nnn[n-]2)cc1.[K+] (stereo unspecified)
- Kb (Oryctolagus cuniculus; Oryctolagus cuniculus, Aorta): 0.0053 µM
- Decrease in blood pressure (Rattus norvegicus [13]): 14%
- Decrease in blood pressure (Rattus norvegicus [14]): 15%
- Decrease in blood pressure (Rattus norvegicus [15]): 17%
- Decrease in blood pressure (Rattus norvegicus [16]): 14%
- Decrease in blood pressure (Rattus norvegicus [7]): 23%
- Decrease in blood pressure (Rattus norvegicus [3]): 19%
- Decrease in blood pressure (Rattus norvegicus [4]): 20%
- Decrease in blood pressure (Rattus norvegicus [5]): 20%
- ED50 (Rattus norvegicus [6]): 1.65 µmol/kg

- Ki [1]: 0.0011 µM
SMILES: CCCCC1=NC(C)(C)C(C(=O)OCC)=C(Cl)N1Cc1ccc(-c2ccccc2-c2nn[nH]n2)cc1
- Kb (Oryctolagus cuniculus; Oryctolagus cuniculus, Aorta): 0.024 µM
- Decrease in blood pressure (Rattus norvegicus [2]): 5%
- Decrease in blood pressure (Rattus norvegicus [3]): 4%
- Decrease in blood pressure (Rattus norvegicus [4]): 2%
- Decrease in blood pressure (Rattus norvegicus [5]): 3%
- ED50 (Rattus norvegicus [6]): 2.4 µmol/kg

- Ki [1]: 0.001 µM
SMILES: CCCCC1=NC(Cl)=C(C(=O)O)C(C)N1Cc1ccc(-c2ccccc2-c2nn[nH]n2)cc1 (stereo unspecified)
- Kb (Oryctolagus cuniculus; Oryctolagus cuniculus, Aorta): 0.00045 µM
- Decrease in blood pressure (Rattus norvegicus [2]): 8%
- Decrease in blood pressure (Rattus norvegicus [3]): 2%
- Decrease in blood pressure (Rattus norvegicus [4]): 1%
- Decrease in blood pressure (Rattus norvegicus [5]): 0%
- ED50 (Rattus norvegicus [6]): 0.076 µmol/kg
